Source: ChEMBL document CHEMBL2176871, “Development of ligands at γ-aminobutyrric acid type A (GABAA) receptor subtype as new agents for pain relief” (Bioorg Med Chem, 2011)
Active and inactive are the calls of the source.

Columns and labels:
[1] = Displacement of [3H]Ro151788 from GABA(A)/BzR in bovine cerebral cortex membrane; format: cell membranes, Bos taurus
Procedure, shortened: (§1)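 Bovine cerebral cortex membranes in 50 mM Tris-citrate pH 7.4; [3H]flumazenil displacement. Compounds first tested at a fixed 10 µM; Ki determined only when inhibition exceeded 80%, using at least six concentrations. Five experiments run in triplicate; IC50 obtained by iterative curve fitting and converted to Ki with the Cheng–Prusoff equation.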

Rattus norvegicus [2] = assay: Toxicity in Sprague-Dawley rat mononeuropathy pain model assessed as effect on contralateral paw pressure at 30 mg/kg, po after 45 mins by paw pressure test; format: organism-based; parameters: dose 30 mg/kg, route oral; conditions: in vivo, 0.75 h
Procedure, shortened: (§2)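 Same sciatic-ligation rat model, 14 days after surgery. Threshold measured on the non-operated contralateral hind paw by analgesimeter at 32 g/s; first-struggle endpoint; 250 g cut-off; pretest rats outside 40–75 g rejected. Compound given po in 10 ml/kg; readings at 15, 30 and 45 min.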

Mus musculus [3] = assay: Antihyperalgesic activity Swiss albino mouse […] assessed as licking latency time at 30 mg/kg, po after 60 mins by hot plate test (reference value: 17.1 +/- 0.71 secs); format: functional
Procedure, shortened: (§3)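 Hot plate at 52.5 ± 0.1 °C in non-diabetic male Swiss mice. Latency to licking of fore or hind paws was timed before dosing and every 15 min up to 60 min after oral dosing. Mice with pretest latencies below 12 s or above 18 s were excluded. Cut-off was 45 s.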

Mus musculus [4] = assay: Antihyperalgesic activity Swiss albino mouse […] assessed as licking latency time at 30 mg/kg, po after 15 mins by hot plate test (reference value: 17.1 +/- 0.71 secs); format: functional; procedure, shortened: as §3
Rattus norvegicus [5] = assay: Antinociceptive activity in Sprague-Dawley rat mononeuropathy pain model assessed as increase in injured paw pressure at 30 mg/kg, po after 30 mins by paw pressure test relative to non-treated control; format: functional
Procedure, shortened: (§4)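 Chronic constriction injury: loose ligatures placed on the common sciatic nerve under chloral hydrate; contralateral sham dissection. Tested 14 days after surgery. Paw pressure applied at 32 g/s; threshold taken as the force causing the first struggle; cut-off 250 g; pretest outliers (<40 g or >75 g) excluded. Oral dosing in 10 ml/kg; read at 15, 30 and 45 min; compared with a CMC-treated group.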

Bos taurus = organism: Bos taurus; assay: Displacement of [3H]Ro151788 from GABA(A)/BzR in bovine cerebral cortex membrane at 10 uM; format: cell membranes; procedure, shortened: as §1
Mus musculus [6] = assay: Antihyperalgesic activity against streptozotocin-induced hyperalgesia in Swiss albino mouse […] assessed as licking latency time at 30 mg/kg, po after 45 mins by hot plate test (reference value: 9.7 +/- 0.8 secs); format: functional
Mus musculus [7] = assay: Antihyperalgesic activity Swiss albino mouse […] assessed as licking latency time at 30 mg/kg, po after 30 mins by hot plate test (reference value: 17.1 +/- 0.71 secs); format: functional; procedure, shortened: as §3
Rattus norvegicus [8] = assay: Toxicity in Sprague-Dawley rat mononeuropathy pain model assessed as effect on contralateral paw pressure at 30 mg/kg, po after 30 mins by paw pressure test; format: organism-based; parameters: dose 30 mg/kg, route oral; conditions: in vivo, 0.5 h; procedure, shortened: as §2
Rattus norvegicus [9] = assay: Antinociceptive activity in Sprague-Dawley rat mononeuropathy pain model assessed as increase in injured paw pressure at 30 mg/kg, po after 15 mins by paw pressure test relative to non-treated control; format: functional; procedure, shortened: as §4
Mus musculus [10] = assay: Antihyperalgesic activity against streptozotocin-induced hyperalgesia in Swiss albino mouse […] assessed as licking latency time at 30 mg/kg, po after 60 mins by hot plate test (reference value: 9.7 +/- 0.8 secs); format: functional
Rattus norvegicus [11] = assay: Antinociceptive activity in Sprague-Dawley rat mononeuropathy pain model assessed as increase in injured paw pressure at 30 mg/kg, po after 45 mins by paw pressure test relative to non-treated control; format: functional; procedure, shortened: as §4
Mus musculus [12] = assay: Antihyperalgesic activity against streptozotocin-induced hyperalgesia in Swiss albino mouse […] assessed as licking latency time at 30 mg/kg, po after 30 mins by hot plate test (reference value: 9.7 +/- 0.8 secs); format: functional
Rattus norvegicus [13] = assay: Toxicity in Sprague-Dawley rat mononeuropathy pain model assessed as effect on contralateral paw pressure at 30 mg/kg, po after 15 mins by paw pressure test; format: organism-based; parameters: dose 30 mg/kg, route oral; conditions: in vivo, 0.25 h; procedure, shortened: as §2
Mus musculus [14] = assay: Antihyperalgesic activity against streptozotocin-induced hyperalgesia in Swiss albino mouse […] assessed as licking latency time at 30 mg/kg, po after 15 mins by hot plate test (reference value: 9.7 +/- 0.8 secs); format: functional
Mus musculus [15] = assay: Anticonvulsant activity in Swiss albino mouse […] assessed as protection against intraperitoneally administered pentylenetetrazol-induced seizures at 30 mg/kg, po after 30 mins; format: functional
Procedure, shortened: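 Male Swiss albino mice. Compounds given po and PTZ 90 mg/kg injected 30 min later; PTZ was dissolved in 0.9% NaCl saline. Clonic generalized convulsions were recorded over 30 min. Each value is the mean of 10 mice. The methods give the PTZ route as s.c. and the table footnote gives it as ip.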

Mus musculus [16] = assay: Anxiolytic-like activity in Swiss albino mouse at 30 mg/kg, po after 30 mins by light/dark box test; format: functional, organism-based; parameters: dose 30 mg/kg
Procedure, shortened: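 Male Swiss mice tested in a two-compartment light/dark box. Transfers between compartments and time spent in the lit side recorded. Compound given po 30 min before testing, in 10 ml/kg; flumazenil given i.p. for antagonism; 8 mice per group.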

Mus musculus [17] = assay: Antihyperalgesic activity Swiss albino mouse […] assessed as licking latency time at 30 mg/kg, po after 45 mins by hot plate test (reference value: 17.1 +/- 0.71 secs); format: functional; procedure, shortened: as §3
Mus musculus [18] = assay: Analgesic activity in Swiss albino mouse abdominal constriction model assessed as decrease in number of acetic acid-induced writhing at 30 to 60 mg/kg, po after 30 mins; format: functional, organism-based; conditions: Abdomen
Procedure, shortened: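 Male Swiss albino mice (23–30 g). Compounds given po in 1% CMC vehicle 30 min before the test. Acetic acid 0.6% injected i.p. at 10 ml/kg. Stretching movements were counted for 10 min, starting 5 min after the acetic acid injection. 8–15 mice per group.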

**Q.** Which results are given for `Cc1cnn2c1n[n+]([O-])c1ccc(NCc3ccccc3)cc12`?
**A.** Ki [1]: 2.58 nM; Activity (Rattus norvegicus [2]): 62.5 g; Time (Mus musculus [3]): 17.8 s; Time (Mus musculus [4]): 6.8 s; Activity (Rattus norvegicus [5]): 27 g; inhibition (Bos taurus): > 80%; Time (Mus musculus [6]): 10.2 s; Time (Mus musculus [7]): 18.2 s; Activity (Rattus norvegicus [8]): 63.2 g; Activity (Rattus norvegicus [9]): 27.4 g; Time (Mus musculus [10]): 11.7 s; Activity (Rattus norvegicus [11]): 28.5 g; Time (Mus musculus [12]): 11.3 s; Activity (Rattus norvegicus [13]): 61.5 g; Time (Mus musculus [14]): 9.6 s; Activity (Mus musculus [15]): 10%; Activity (Mus musculus [16]): Active; Time (Mus musculus [17]): 18.3 s; Activity (Mus musculus [18]): inactive
